The text below walks through data of PMC7870562 (Bioorganic chemistry, 2020).

The subject of assay [1] is SK-Mel-28 cells. Briefly: MTT cytotoxicity / cell viability assay, SK-Mel-28. The assay is classed as cell-based, human. Particulars: for IC50: Homo sapiens, SK-MEL-28, 48 h; for selectivity index: IC50 melanocytes / IC50 SK-Mel-28. A digest of the protocol: (§1)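 Cells in 5–10% FBS/DMEM were seeded at 5×10³ per well, refed at 24 h and grown to 70% confluence. They were treated for 48 h at 37°C, 5% CO2 with two-fold serial dilutions of test compound in DMSO (≤0.1%), […], in 8–10 repeats. After MTT, absorbance was read at 562 nm. Viability was expressed relative to DMSO controls and IC50 derived by nonlinear regression. Data are mean ± SD of ≥5 independent experiments in octuplicates.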

Assay [2] deals with CDK2/Cyclin A (Homo sapiens, UniProt P24941). As to the kind of experiment: In vitro kinase activity assay. The assay is classed as biochemical. Particulars: 10-dose, three-fold serial dilution from 100 μM. In a few lines:
(§2)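 Kinase profiling was run at Reaction Biology. IC50 values came from 10-dose mode, three-fold serial dilutions starting at 100 μM. Reference inhibitors were co-assayed at 1 and 10 μM.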

The test system of assay [3] is UWBCC1 cells. As to the kind of experiment: MTT cytotoxicity / cell viability assay, UWBCC1. The assay is classed as cell-based, human. To be noted: for IC50: Homo sapiens, 48 h; for selectivity index: IC50 HaCaT / IC50 UWBCC1. In a few lines:
as §1

In assay [4] the test system is Melanocyte. As to the kind of experiment: MTT cytotoxicity / cell viability assay, normal melanocytes. The assay is classed as cell-based. To be noted: Homo sapiens, 48 h. In a few lines: as §1
The subject of assay [5] is HaCaT. Briefly: MTT cytotoxicity / cell viability assay, HaCaT keratinocytes. The assay is classed as cell-based. To be noted: Homo sapiens, 48 h. In a few lines:
as §1

Assay [6] concerns A375 cells. Briefly: MTT cytotoxicity / cell viability assay, A375. The assay is classed as cell-based, human. Particulars: for IC50: Homo sapiens, A-375, 48 h; for selectivity index: IC50 melanocytes / IC50 A375. In a few lines: as §1
Assay [7] has as its target mTOR/FRAP1 (Homo sapiens, UniProt P42345). Briefly: In vitro kinase activity assay. The assay is classed as biochemical. Particulars: for IC50: mTOR/FRAP1 IC50, 10-dose, three-fold serial dilution from 100 μM. A digest of the protocol:
as §2

Assay [8] has as its target c-Kit (Homo sapiens, UniProt P10721). As to the kind of experiment: In vitro kinase activity assay. The assay is classed as biochemical. A digest of the protocol:
as §2

Assay [9] deals with A431 cells. As to the kind of experiment: MTT cytotoxicity / cell viability assay, A431. The assay is classed as cell-based, human. To be noted: for IC50: Homo sapiens, A-431, 48 h; for selectivity index: IC50 HaCaT / IC50 A431. A digest of the protocol: as §1
Assay [10] deals with CDK2/Cyclin E (Homo sapiens, UniProt P24941). As to the kind of experiment: In vitro kinase activity assay. To be noted: 10-dose, three-fold serial dilution from 100 μM. The assay is classed as biochemical. A digest of the protocol: as §2
The test system of assay [11] is A431 cells. Briefly: DAPI staining of apoptotic nuclei, A431. The assay is classed as cell-based, human. A digest of the protocol: (§3)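 Equal numbers of cells were seeded in T-25 flasks and exposed to test compound at different concentrations for 36 h. Cells were PBS-washed, stained with DAPI in PBS and imaged by fluorescence microscopy at 10x and 1.6×10x. Apoptotic nuclei were scored by morphology and expressed as percentage of cells.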

The subject of assay [12] is A375 cells. As to the kind of experiment: DAPI staining of apoptotic nuclei, A375. The assay is classed as cell-based, human. A digest of the protocol:
as §3

Assay [13] deals with A375 and A431 cells. As to the kind of experiment: Scratch wound healing assay. The assay is classed as cell-based, human. To be noted: A375 and A431, ½IC50, IC50, 2×IC50, 48 h, vs untreated controls. A digest of the protocol:
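Confluent A375 or A431 monolayers in complete DMEM received two parallel scratches made with a 200-μL pipette tip, then were washed. Wells were treated at ½IC50, IC50 or 2×IC50 for 48 h. Wound area was measured by image analysis as a percentage of the initial cell-free area versus 0 h and 48 h controls. Data are mean ± SD of three independent experiments; one-way ANOVA with Dunn's test.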

Setting [14] is: A431, treated 36 hours at ½IC50.
[15] abbreviates: A375, treated 36 hours at ½IC50.

SMILES strings stand for the structures.

Sequence of c-Kit (P10721 26-976): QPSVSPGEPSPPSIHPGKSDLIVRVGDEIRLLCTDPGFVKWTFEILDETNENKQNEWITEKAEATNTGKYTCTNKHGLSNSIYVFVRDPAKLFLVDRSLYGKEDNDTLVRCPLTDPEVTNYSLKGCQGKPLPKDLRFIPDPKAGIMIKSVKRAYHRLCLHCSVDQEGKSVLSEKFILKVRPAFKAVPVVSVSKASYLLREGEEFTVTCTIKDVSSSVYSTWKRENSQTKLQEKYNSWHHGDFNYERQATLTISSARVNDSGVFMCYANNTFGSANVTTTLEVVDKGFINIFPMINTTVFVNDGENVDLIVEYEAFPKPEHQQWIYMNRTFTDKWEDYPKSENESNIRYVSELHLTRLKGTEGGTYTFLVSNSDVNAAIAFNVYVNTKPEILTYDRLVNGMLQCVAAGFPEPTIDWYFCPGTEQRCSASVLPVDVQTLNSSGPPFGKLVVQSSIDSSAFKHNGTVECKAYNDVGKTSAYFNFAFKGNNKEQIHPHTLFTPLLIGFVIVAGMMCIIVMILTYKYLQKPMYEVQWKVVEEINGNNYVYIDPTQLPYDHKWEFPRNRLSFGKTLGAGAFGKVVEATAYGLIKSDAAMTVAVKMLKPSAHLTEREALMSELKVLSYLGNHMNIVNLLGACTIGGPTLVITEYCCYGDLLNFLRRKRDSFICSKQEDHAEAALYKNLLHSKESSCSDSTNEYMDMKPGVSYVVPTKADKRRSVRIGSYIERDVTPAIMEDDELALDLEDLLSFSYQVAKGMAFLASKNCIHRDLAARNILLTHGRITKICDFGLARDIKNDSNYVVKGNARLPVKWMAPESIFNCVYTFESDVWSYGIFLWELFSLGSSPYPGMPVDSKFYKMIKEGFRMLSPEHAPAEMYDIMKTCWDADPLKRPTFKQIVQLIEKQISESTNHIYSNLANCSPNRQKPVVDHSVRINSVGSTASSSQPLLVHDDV

Usually IC50 stands for the concentration that gives 50% inhibition. The low end stands for higher potency, the high end for lower potency. As to `O=c1c(O)c(-c2ccc(O)c(O)c2)oc2cc(O)ccc12` [F0, 3´,4´,7-trihydroxyflavonol, reference compound], the half-inhibitory concentration (IC50) in assay [1] worked out at 29 ± 4 µM; in assay [2] it was 2.62 µM; in assay [3], 28 ± 0.2 µM; in assay [4], 33 ± 2.7 µM; in assay [5], 30 ± 1.1 µM; in assay [6], 21 ± 1 µM. In addition, the IC50 in [7] came to 28.7 µM; in assay [8], 1.34 µM; in assay [9], 26 ± 1 µM; in [10], 3.34 µM. In addition, the selectivity index turned out to be 1.1 in assay [1], 1.1 in assay [3], 1.6 in assay [6] and 1.2 in assay [9].

Turning to `Cc1ccc2c(=O)c(O)c(-c3cccc(Cl)c3)oc2c1` [F8, 2-(3-Chlorophenyl)-3-hydroxy-7-methyl-4H-chromen-4-one], the IC50 in assay [1] is 22 ± 3 µM; in assay [2], 7.16 µM; in assay [3], 6.7 ± 1.5 µM; in [4] it was 26 ± 3.8 µM; in assay [5], 22 ± 0.2 µM; in assay [6], 8.4 ± 0.4 µM. Besides, the concentration for half-maximal inhibition (IC50) in [7] was 23.9 µM; in assay [8], 0.54 µM; in assay [9] it was 8.3 ± 2.1 µM; in [10], 17.1 µM. The selectivity index in assay [1] was 1.1; in [3] it was 3.3; in assay [6] it was 3.1; in [9] it was 2.7. Further, the “DAPI (+) apoptotic cells” value came to 12.8% in assay [11] (A431, treated 36 hours at IC50); 5.84% in assay [11] (setting [14]); 11.3% in assay [12] (A375, treated 36 hours at IC50); 6.5% in assay [12] (setting [15]).

On to `COc1cccc(-c2oc3cc(C)ccc3c(=O)c2O)c1` [F9, 3-Hydroxy-2-(3-methoxyphenyl)-7-methyl-4H-chromen-4-one], for which the IC50 in assay [1] amounted to 17 ± 1 µM; in assay [2], 2.95 µM; in assay [3] it was 9.4 ± 0.3 µM; in assay [4], 26 ± 1.6 µM; in [5], 27 ± 0.3 µM; in [6] it was 12 ± 0.9 µM. For the same molecule, the half-inhibitory concentration (IC50) in [7] came to 1.42 µM; in [8], 0.12 µM; in assay [9], 9.2 ± 0.7 µM; in [10] it was 1.78 µM. Also, the selectivity index is 1.5 in [1], 2.9 in assay [3], 2.2 in assay [6] and 2.9 in assay [9]. Besides, the “DAPI (+) apoptotic cells” value is recorded as 19.1% in [11] (A431, treated 36 hours at IC50); 7.93% in assay [11] (setting [14]); 18.2% in assay [12] (A375, treated 36 hours at IC50); 7.5% in assay [12] (setting [15]). The “inhibition of wound closure” value in assay [13] is 28–72%.

As to `O=c1c(O)c(-c2ccccc2)oc2cc(Br)ccc12` [F14, 7-Bromo-3-hydroxy-2-phenyl-4H-chromen-4-one], the concentration for half-maximal inhibition (IC50) came out at 22 ± 4.3 µM in assay [1]; 6.64 µM in [2]; 3.3 ± 1.3 µM in [3]; 24 ± 0.84 µM in assay [4]; 24 ± 0.2 µM in assay [5]; 15 ± 0.08 µM in assay [6]. Besides, the half-maximal inhibitory concentration (IC50) in assay [7] is more than 100 µM; in assay [8], 0.13 µM; in assay [9], 5.3 ± 2.1 µM; in [10], 5.38 µM. The “DAPI (+) apoptotic cells” value in [11] (setting [14]) came out at 6.92%; in assay [12] (A375, treated 36 hours at IC50), 10.9%; in [12] (setting [15]) it was 6.2%. In addition, the selectivity index was found to be 7.3 in [3], 1.4 in assay [6] and 4.5 in assay [9].

In the case of `O=c1c(O)c(-c2cccc(Cl)c2)oc2ccc(F)cc12` [F17, 2-(3-Chlorophenyl)-6-fluoro-3-hydroxy-4H-chromen-4-one], the IC50 in assay [1] amounted to 25 ± 3.4 µM; in [2], 4.57 µM; in assay [3] it was 8.1 ± 1.2 µM; in [4], 32 ± 0.72 µM; in assay [5] it was 38 ± 0.8 µM; in assay [6] it was 13 ± 1 µM. Moreover, the IC50 came out at 11.5 µM in assay [7], 1.74 µM in assay [8], 10 ± 2.6 µM in [9] and 5.7 µM in [10]. Also, the “DAPI (+) apoptotic cells” value in assay [11] (A431, treated 36 hours at IC50) amounted to 18.4%; in assay [11] (setting [14]), 8.81%; in assay [12] (A375, treated 36 hours at IC50), 17.7%; in [12] (setting [15]), 6.9%. Moreover, the selectivity index was found to be 4.7 in assay [3], 2.5 in assay [6] and 3.8 in assay [9]. In [13], the “inhibition of wound closure” value is given as 28–72%.

For `Cc1cc2oc(-c3ccc(OCc4ccccc4)cc3)c(O)c(=O)c2cc1Cl` [F19, 2-(4-(Benzyloxy)phenyl)-6-chloro-3-hydroxy-7-methyl-4H-chromen-4-one], the IC50 in assay [1] amounted to 19 ± 3 µM; in [2], 12.7 µM; in assay [3], 1.1 ± 0.4 µM; in [4], 27 ± 1 µM; in assay [5] it was 28 ± 0.31 µM; in assay [6] it was 13 ± 2.6 µM. In addition, the 50% inhibitory concentration (IC50) turned out to be 1.64 µM in assay [7], 0.33 µM in assay [8] and 1.5 ± 0.3 µM in assay [9]. In addition, the selectivity index in [1] came out at 1.2; in assay [3], 25; in assay [6], 1.7; in assay [9], 19. Also, the “DAPI (+) apoptotic cells” value in [11] (A431, treated 36 hours at IC50) was 14.2%; in assay [11] (setting [14]) it was 6.71%; in assay [12] (A375, treated 36 hours at IC50) it was 13.3%; in assay [12] (setting [15]), 5.6%.

In the case of `CCOc1ccc(-c2oc3cc(Cl)ccc3c(=O)c2O)cc1F` [F21, 7-Chloro-2-(4-ethoxy-3-fluorophenyl)-3-hydroxy-4H-chromen-4-one], the concentration for half-maximal inhibition (IC50) in [1] is 12 ± 3 µM; in assay [2] it was 30.1 µM; in [4], 27 ± 0.1 µM; in assay [5] it was 26 ± 0.4 µM; in assay [6], 8.6 ± 0.4 µM; in assay [8] it was 0.26 µM. Also, in [9], it took 8.2 ± 0.2 µM to reach half-maximal inhibition (IC50). Besides, the figures for the selectivity index in assay [1], in [6] and in [9] were 2.3, 3.2 and 3.2, respectively. The “DAPI (+) apoptotic cells” value in assay [11] (A431, treated 36 hours at IC50) was determined as 14.4%; in assay [11] (setting [14]), 8.8%; in [12] (setting [15]), 5.4%. Besides, the “inhibition of mTOR kinase activity (in words)” value in assay [7] is “did not substantively inhibit”.
